Data taken from the EternaBench riboswitch data.

Test system: MS2 coat protein
Assay: apparent Kd, MS2 coat protein; higher = weaker binding; RNA-MaP array; FMN 200 µM where present
In short: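 In 100 mM Tris-HCl pH 7.5, 80 mM KCl, 4 mM MgCl2, BSA, DTT, yeast tRNA and Tween-20, SNAP-549-labelled MS2 coat protein was titrated from 0.7 or 1.5 nM, doubling to 3 µM, over designs transcribed by stalled E. coli RNA polymerase on Illumina sequencing-chip clusters. This was done first without ligand, then with ligand held constant. After green signal was normalised to red-channel RNA signal and control-cluster median Fmax, the apparent Kd was taken as the median of filtered per-cluster binding-curve fits.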

[1] = designed as: OFF switch for flavin mononucleotide, no ligand
[2] = ligand present: flavin mononucleotide, designed as: OFF switch for flavin mononucleotide
[3] = designed as: ON switch for flavin mononucleotide, no ligand
[4] = ligand present: flavin mononucleotide, designed as: ON switch for flavin mononucleotide

Sequence	apparent Kd [1] [µM]	apparent Kd [2] [µM]	apparent Kd [3] [µM]	apparent Kd [4] [µM]
GCACUGGAUGUAGGAUAUCAGGACGAUAAGUCCUGAGAAGGACAUGAGGAUCACCCAUGUGAUAAAACCAGUGCAAAUAAUAUA	0.0185	0.109		
AGCCCUGACGUCAGGAUAUCCGGCCAAUAGGCCAAGGAGAAGGGACAUGAGGAUCACCCAUGUGCUUGGGUCCG	0.0237	0.037		
GGGCUCGGAGGAUAUACAAUGGGCCCGGGAAACCGGGCCCUACAUGAGGAUCACCCAUGUAGAAGGUCGGGUCU	0.0155	0.0241		
AAGGAGUGAGGAUAUGCGCGGGCACGCUCUAAAUAAGAAAGACAUGAGGAUCACCCAUGUAGAAGGCACAAUAA	0.0199	0.0325		
UUAAUUAUACAAGGAUAUCUAAUGGACUUACGACAAACAUGAGGAUCACCCAUGUAAAUAUAUAAAGAGAAGGUGUAUUUUCAG			0.0735	0.0415
UAUGUUGUUGUGAGGAUAUACUUAGUUUGACCGUAGUAGAAGGCACAUGAGGAUCACCCAUGUAGAUGUUUGGU	0.0158	0.0295		
AAUUCACAUGAGGAUCACCCAUGUCAGGAUAUGGUUUCACUUUUUUCUUUUCUUGAUUCCAGAAGGGACAGCUA	0.0773	0.0685		
AGUUAAUAUCGAGGAUAUAAGUCUAAGACAUGAGGAUCACCCAUGUAUGUCUUAGAAGGCGAUAUUAACAGCAUGUUACAUGCA			0.0532	0.00967
AAGAACUGAGGAUAUGCAAAAGGGAAAGCUGAUCCUCAUCUACAUGAGGAUCACCCAUGUAGAAGGCGGGAAAU	0.0494	0.0505		
GAUUAACAUGAGGAUCACCCAUGUCGUUUAAUGGGAGGAUAUACGUGGACCGUAGUCCGCGUAGAAGGCCUAAUUG			0.0908	0.0269
CCAUGUUAGCAGGAUAUGCAAUAAAUCUUUUAAGCAGAAGGGCUUACAUGAGGAUCACCCAUGUAUAAAGUCAA	0.0198	0.0456		
GCGUCAGAAUUAAUUGUGACAAGCAGAAGGCUAUAUCUUAUGUUAGACAUGAGGAUCACCCAUGUAGAGGAUAUGCAGUUACAC	0.00787	0.0142		
GGUCCACAUGAGGAUCACCCAUGUUAGGAUAUCUCCUGCCUCCUAAAUGGAAGCAGACAGAGAAGGAACAUCAA	0.022	0.0844		
GUGACGAUGUAAGGAUAUGCAGUGGAUAACACUGCAGAAGGUACAUGAGGAUCACCCAUGUAACUCUAAUAAUAAUAACGUCAC	0.0121	0.017		
AGUAAGAUGCAGAAGGUGUCAGCUAGAGCUACGACAUGAGGAUCACCCAUGUACUAGAAACAGUACAAGGAUAUGCAUCUUACA			0.0802	0.00827
GUAGAGUAAGGAUAUGCUGAAUAGGAUAGAAUGGUUAGAAAGUAGAAGGUACAUGAGGAUCACCCAUGUAAUGU	0.0249	0.0257		
CGGGCGCGAGGAUAUACAUGAGGAUCACCCAUGUAACGGGUUUGAAUCGGGCUUGCGUGUAGAAGGUGUGUUUG	0.086	0.0738		
AACAAGAGGAUCACCCAUGUAACAUGAGGAUCACCCAUGUUCAAGGAUAUGUACAUGAUACAUGUACAGAAGGUGAAUUGGACU	0.021	0.0362		
AGUCAGAGCAGAGGAUAUAUACAUGAGGAUCACCCAUGUGACUGCCUAUGCUCGAAAGAGUAUGUAUAGAAGGCUGCUCUGACA	0.611	0.276		
UCAGGCUUCGAGAAGGACAUGAAUCGUAGCAUUGCUACGAUCAAAGAUACAUGAGGAUCACCCAUGUAGGAUAUCGGAGUCUGC	0.00575	0.00763		
CCUAGUUGGUAAGGAUAUCCUACACUAUUCUGACCCGUGCAAGCUACAUGAGGAUCACCCAUGUGGGAGAAGGUGCGUCAACGC	0.0138	0.0152		
AUACAUGAGGAUCACCCAUGUAAUUAAUUAAUUAAUAAGAUCUAGGAUAUCAGCUCGAUUAGAGCUGAGAAGGAGAUCACAUGU			0.0242	0.0146
GCAGGUCGAGGAUAUACAUGAGGAUCACCCAUGUGAUUAGCAGUCCUCGGACUGCAAUGUAGAAGGUGACCUGC	0.148	0.501		
